Results as given in ChEMBL document CHEMBL1125378, “alpha-Methyl polyamines: metabolically stable spermidine and spermine mimics capable of supporting growth in cells depleted of polyamines” (J Med Chem, 1992).
“And” between values parts separate entries of the source, which are not always exact repeats. Equal values may be shown once.

Columns and labels:
HT-29 [1] = assay: Compound level in HT-29 cells after 72 h; assay type: functional, cell-based; details: Homo sapiens
SV3T3 [2] = assay: Compound level in DFMO-treated SV3T3 cells at 0 h; assay type: functional, cell-based; details: Mus musculus
In short: (§1)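 SV-3T3 fibroblasts (experiment A) held in 5 mM DFMO for 72 h before polyamine addition and throughout a further 72 h. Intracellular polyamines expressed as nmol/mg protein (detection limit 0.05). SD from at least four separate experiments, or duplicate where no SD is given.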

HT-29 [3] = assay: Compound level in HT-29 cells after 96 h; assay type: functional, cell-based; details: Homo sapiens
In short: (§2)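 HT29 experiment B: 5 mM DFMO for 120 h before addition and throughout a further 96 h; refed at 96 h. Cells without DFMO cultured 96 h in total. Polyamines measured as nmol/mg protein (detection limit 0.2). SD from at least four separate experiments.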

SV3T3 [4] = assay: Compound level in SV3T3 cells after 96 hr; assay type: functional, cell-based; details: Mus musculus
L1210 [5] = assay: Compound level in L1210 cells after 72 h; assay type: functional, cell-based; details: Mus musculus
In short: (§3)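 L1210 cells held in 5 mM DFMO for 72 h before polyamine addition and through a further 72 h, refed at 72 h; controls without DFMO cultured 72 h in total. Intracellular polyamines reported as nmol/mg protein (detection limit 0.2). Mean ± SD from at least four separate experiments.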

L1210 [6] = assay: Compound level in 72 hr DFMO (5 mM)-treated L1210 cells after exposure to 10 uM spermidine; assay type: functional, cell-based; details: Mus musculus; in short: as §3
L1210 [7] = assay: Compound level in 72 h DFMO (5 mM)-treated L1210 cells after exposure to 10 uM spermine; assay type: functional, cell-based; details: Mus musculus; in short: as §3
HT-29 [8] = assay: Compound level in 72 hr DFMO (5 mM)-treated HT-29 cells after exposure to 10 uM spermine; assay type: functional, cell-based; details: Homo sapiens
In short: (§4)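 HT29 cells pretreated with 5 mM DFMO for 120 h, then polyamine added and culture continued with DFMO for 72 h (experiment A); refed at 96 h. Cellular polyamine content given as nmol/mg protein (detection limit 0.2). SD from at least four separate experiments.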

HT-29 [9] = assay: Compound level in 72 hr DFMO (5 mM)-treated HT-29 cells after exposure to 25 uM 1-methylspermine; assay type: functional, cell-based; details: Homo sapiens; in short: as §4
L1210 [10] = assay: Compound level in 72 hr DFMO (5 mM)-treated L1210 cells after exposure to 10 uM 1,12-dimethylspermine; assay type: functional, cell-based; details: Mus musculus; in short: as §3
L1210 [11] = assay: Compound level in DFMO-treated L1210 cells at 0 h; assay type: functional, cell-based; details: Mus musculus; in short: as §3
HT-29 [12] = assay: Compound level in 72 hr DFMO (5 mM)-treated HT-29 cells after exposure to 15 uM spermine; assay type: functional, cell-based; details: Homo sapiens; in short: as §4
HT-29 [13] = assay: Compound level in 72 hr DFMO (5 mM)-treated HT-29 cells after exposure to 10 uM spermidine; assay type: functional, cell-based; details: Homo sapiens; in short: as §4
HT-29 [14] = assay: Compound level in 72 hr DFMO (5 mM)-treated HT-29 cells after exposure to 10 uM 1-methylspermine; assay type: functional, cell-based; details: Homo sapiens; in short: as §4
SV3T3 [15] = assay: Compound level in 72 hr DFMO (5 mM)-treated SV3T3 cells after exposure to 10 uM spermine; assay type: functional, cell-based; details: Mus musculus; in short: as §1
HT-29 [16] = assay: Compound level in 96 hr DFMO (5 mM)-treated HT-29 cells after exposure to 10 uM spermine; assay type: functional, cell-based; details: Homo sapiens
Homo sapiens = organism: Homo sapiens; assay: Compound level in DFMO-treated HT-29 cells after 96 h; assay type: functional, cell-based; in short: as §2
[17] = Retention time was determined; assay type: ADME
SV3T3 [18] = assay: Compound level in 72 hr DFMO (5 mM)-treated SV3T3 cells after exposure to 10 uM spermidine; assay type: functional, cell-based; details: Mus musculus; in short: as §1
HT-29 [19] = assay: Compound level in 72 h DFMO (5 mM)-treated HT-29 cells after exposure to 25 uM spermidine; assay type: functional, cell-based; details: Homo sapiens
HT-29 [20] = assay: Compound level in DFMO-treated HT-29 cells after 72 h; assay type: functional, cell-based; details: Homo sapiens; in short: as §4
SV3T3 [21] = assay: Compound level in 96 hr DFMO (5 mM)-treated SV3T3 cells after exposure to 10 uM spermine; assay type: functional, cell-based; details: Mus musculus
SV3T3 [22] = assay: Compound level in 96 hr DFMO (5 mM)-treated SV3T3 cells after exposure to 25 uM spermine; assay type: functional, cell-based; details: Mus musculus
HT-29 [23] = assay: Compound level in 72 hr DFMO (5 mM)-treated HT-29 cells after exposure to 10 uM 1-methylspermidine; assay type: functional, cell-based; details: Homo sapiens; in short: as §4
HT-29 [24] = assay: Compound level in 72 hr DFMO (5 mM)-treated HT-29 cells after exposure to 25 uM 1-methylspermidine; assay type: functional, cell-based; details: Homo sapiens; in short: as §4
SV3T3 [25] = assay: Compound level in 72 hr DFMO (5 mM)-treated SV3T3 cells after exposure to 1 uM 1-methylspermidine; assay type: functional, cell-based; details: Mus musculus; in short: as §1
SV3T3 [26] = details: Mus musculus
SV3T3 [27] = details: Mus musculus; remark: listed apart in the source
HT-29 [28] = assay: Compound level in 72 hr DFMO (5 mM)-treated HT-29 cells after exposure to 25 uM 1,12-dimethylspermine; assay type: functional, cell-based; details: Homo sapiens, in the assay text read “120 hr” for “72 hr”; in short: as §2
SV3T3 [29] = assay: Compound level in 72 h DFMO (5 mM)-treated SV3T3 cells after exposure to 10 uM 1-methylspermidine; assay type: functional, cell-based; details: Mus musculus; in short: as §1
L1210 [30] = assay: Compound level in 72 hr DFMO (5 mM)-treated L1210 cells after exposure to 10 uM 1-methylspermidine; assay type: functional, cell-based; details: Mus musculus; in short: as §3
SV3T3 [31] = assay: Compound level in 72 hr DFMO (5 mM)-treated SV3T3 cells after exposure to 1 uM 1,12-dimethylspermine; details: Mus musculus
HT-29 [32] = assay: Compound level in 72 hr DFMO (5 mM)-treated HT-29 cells after exposure to 10 uM 1,12-dimethylspermine; assay type: functional, cell-based; details: Homo sapiens, in the assay text read “120 hr” for “72 hr”; in short: as §2
SV3T3 [33] = assay: Compound level in 72 hr DFMO (5 mM)-treated SV3T3 cells after exposure to 10 uM 1-methylspermine; assay type: functional, cell-based; details: Mus musculus; in short: as §1
SV3T3 [34] = details: Mus musculus; remark: listed apart in the source
HT-29 [35] = assay: Compound level in DFMO-treated HT-29 cells at 0 h; assay type: functional, cell-based; details: Homo sapiens
SV3T3 [36] = assay: Compound level in 96 hr DFMO (5 mM)-treated SV3T3 cells after exposure to 25 uM 1,12-dimethylspermine; assay type: functional, cell-based; details: Mus musculus
SV3T3 [37] = details: Mus musculus; remark: listed apart in the source
L1210 [38] = details: Mus musculus
SV3T3 [39] = assay: Compound level in 96 hr DFMO (5 mM)-treated SV3T3 cells after exposure to 10 uM 1,12-dimethylspermine; assay type: functional, cell-based; details: Mus musculus
SV3T3 [40] = assay: Compound level in 72 hr DFMO (5 mM)-treated SV3T3 cells after exposure to 25 uM 1-methylspermine; assay type: functional, cell-based; details: Mus musculus; in short: as §1
L1210 [41] = assay: Compound level in 72 hr DFMO (5 mM)-treated L1210 cells after exposure to 10 uM 1-methylspermine; assay type: functional, cell-based; details: Mus musculus; in short: as §3
SV3T3 [42] = assay: Compound level in 72 hr DFMO (5 mM)-treated SV3T3 cells after exposure to 25 uM 1-methylspermidine; assay type: functional, cell-based; details: Mus musculus; in short: as §1
SV3T3 [43] = assay: Compound level in 72 hr DFMO (5 mM)-treated SV3T3 cells after exposure to 1 uM 1-methylspermine; assay type: functional, cell-based; details: Mus musculus; in short: as §1

## NCCCCN
HT-29 [1]
  Level (nM (mg of protein)-1): 4.4
SV3T3 [2]
  Level (nM (mg of protein)-1): 0.5
HT-29 [3]
  Level (nM (mg of protein)-1): 5.9
SV3T3 [4]
  Level (nM (mg of protein)-1): 0.9
L1210 [5]
  Level (nM (mg of protein)-1): 5.8
L1210 [6]
  Level (nM (mg of protein)-1): 0.8

## NCCCCNCCCN [SPERMIDINE]
L1210 [7]
  Level (nM (mg of protein)-1): 6.4
HT-29 [8]
  Level (nM (mg of protein)-1): 7.9
HT-29 [1]
  Level (nM (mg of protein)-1): 9.8
SV3T3 [2]
  Level (nM (mg of protein)-1): 0.3
HT-29 [9]
  Level (nM (mg of protein)-1): 0.3
L1210 [10]
  Level (nM (mg of protein)-1): 0.2
HT-29 [3]
  Level (nM (mg of protein)-1): 13.4
L1210 [11]
  Level (nM (mg of protein)-1): 1
HT-29 [12]
  Level (nM (mg of protein)-1): 4.8
HT-29 [13]
  Level (nM (mg of protein)-1): 23.6
SV3T3 [4]
  Level (nM (mg of protein)-1): 26.4
HT-29 [14]
  Level (nM (mg of protein)-1): 0.4
SV3T3 [15]
  Level (nM (mg of protein)-1): 2.6
HT-29 [16]
  Level (nM (mg of protein)-1): 4.4
Homo sapiens
  Level (nM (mg of protein)-1): 0.4
[17]
  tR: 33.9 min
L1210 [5]
  Level (nM (mg of protein)-1): 41
L1210 [6]
  Level (nM (mg of protein)-1): 38
SV3T3 [18]
  Level (nM (mg of protein)-1): 8.7
HT-29 [19]
  Level (nM (mg of protein)-1): 25.1
HT-29 [20]
  Level (nM (mg of protein)-1): 0.7
SV3T3 [21]
  Level (nM (mg of protein)-1): 11.5
SV3T3 [22]
  Level (nM (mg of protein)-1): 3.1

## NCCCNCCCCNCCCN [SPERMINE]
L1210 [7]
  Level (nM (mg of protein)-1): 35.6
HT-29 [23]
  Level (nM (mg of protein)-1): 1.1
HT-29 [8]
  Level (nM (mg of protein)-1): 21.5
HT-29 [1]
  Level (nM (mg of protein)-1): 10.5
HT-29 [24]
  Level (nM (mg of protein)-1): 1.2
SV3T3 [25]
  Level (nM (mg of protein)-1): 3.8
SV3T3 [2]
  Level (nM (mg of protein)-1): 9.3 and 7.8
SV3T3 [26]
  Level (nM (mg of protein)-1): 11.5
HT-29 [9]
  Level (nM (mg of protein)-1): 0.8
SV3T3 [27]
  Level (nM (mg of protein)-1): 14.3
L1210 [10]
  Level (nM (mg of protein)-1): 3.2
HT-29 [3]
  Level (nM (mg of protein)-1): 17.8
L1210 [11]
  Level (nM (mg of protein)-1): 13.4
HT-29 [12]
  Level (nM (mg of protein)-1): 21.7
HT-29 [13]
  Level (nM (mg of protein)-1): 10.3
SV3T3 [4]
  Level (nM (mg of protein)-1): 7.1
HT-29 [14]
  Level (nM (mg of protein)-1): 0.7
SV3T3 [15]
  Level (nM (mg of protein)-1): 20.6
HT-29 [28]
  Level (nM (mg of protein)-1): 0.7
HT-29 [16]
  Level (nM (mg of protein)-1): 21.5
SV3T3 [29]
  Level (nM (mg of protein)-1): 0.4
L1210 [30]
  Level (nM (mg of protein)-1): 1.1
Homo sapiens
  Level (nM (mg of protein)-1): 4.4
SV3T3 [31]
  Level (nM (mg of protein)-1): 7.8
[17]
  tR: 40 min
HT-29 [32]
  Level (nM (mg of protein)-1): 0.9
L1210 [5]
  Level (nM (mg of protein)-1): 9.1
SV3T3 [33]
  Level (nM (mg of protein)-1): 0.3
L1210 [6]
  Level (nM (mg of protein)-1): 16.3
SV3T3 [34]
  Level (nM (mg of protein)-1): 7.7
SV3T3 [18]
  Level (nM (mg of protein)-1): 9.5
HT-29 [35]
  Level (nM (mg of protein)-1): 5.4 and 7.1
SV3T3 [36]
  Level (nM (mg of protein)-1): 1
SV3T3 [37]
  Level (nM (mg of protein)-1): 13.5
L1210 [38]
  Level (nM (mg of protein)-1): 7.3
HT-29 [19]
  Level (nM (mg of protein)-1): 9
HT-29 [20]
  Level (nM (mg of protein)-1): 3.8
SV3T3 [39]
  Level (nM (mg of protein)-1): 3.3
SV3T3 [40]
  Level (nM (mg of protein)-1): 0.8
L1210 [41]
  Level (nM (mg of protein)-1): 1.7
SV3T3 [42]
  Level (nM (mg of protein)-1): 0.3
SV3T3 [43]
  Level (nM (mg of protein)-1): 3.5
SV3T3 [21]
  Level (nM (mg of protein)-1): 24.5
SV3T3 [22]
  Level (nM (mg of protein)-1): 31.5
